Here are results for two molecules from ChEMBL document CHEMBL1155998, “Design and synthesis of piperazinylpyrimidinones as novel selective 5-HT(2C) agonists” (Bioorg Med Chem Lett, 2009).

Data set [1] has as its target D(3) dopamine receptor (Homo sapiens) (UniProt P35462). Put plainly: Binding affinity to dopamine D3 receptor.
Data set [2] deals with 5-hydroxytryptamine receptor 4 (Homo sapiens) (UniProt Q13639). Kind of data set: Binding affinity to 5HT4E receptor.
Data set [3] concerns the target Beta-2 adrenergic receptor (Homo sapiens) (UniProt P07550). Put plainly: Binding affinity to beta2 receptor.
The target in data set [4] is Muscarinic acetylcholine receptor M3 (Homo sapiens) (UniProt P20309). Put plainly: Binding affinity to M3 receptor.
Data set [5] in a line: Binding affinity to calcium ion channel at L-verapamil site.
In data set [6] the test system is Canis familiaris. Put plainly: Increase of urethral pressure in iv dosed dog. It counts as functional, Canis lupus familiaris, Urethra. An outline of the steps: (§1)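 Anaesthetised dogs, two animals, in a urethral function model. Compound was given by intravenous infusion. Peak urethral pressure was recorded as % increase, alongside measured free plasma concentrations.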

Data set [7] can be described thus: Ratio of drug level in CSF to free plasma in iv dosed dog. Format: ADME, organism-based, Canis lupus familiaris. To be noted: in vivo.
The test system of data set [8] is Canis familiaris. Kind of data set: Free plasma concentration in iv dosed dog. It counts as ADME, organism-based, Canis lupus familiaris. To be noted: in vivo. The method in brief:
as §1

Data set [9] has as its target T1, 5-hydroxytryptamine receptor 2A (Homo sapiens, UniProt P28223). Put plainly: Agonist activity at human recombinant 5HT2A receptor transfected in CHO K1 cells assessed as calcium mobilisation by FLIPR assay. Format: functional, cell-based. For orientation: Calcium assays in cells follow changes in intracellular calcium, usually with a dye or a luminescent sensor.

The target of data set [10] is T2, 5-hydroxytryptamine receptor 2B (Homo sapiens, UniProt P41595). Put plainly: Agonist activity at human recombinant 5HT2B receptor transfected in CHO K1 cells assessed as calcium mobilisation by FLIPR assay. It counts as functional, cell-based.
Data set [11] has as its target Voltage-gated inwardly rectifying potassium channel KCNH2 (Homo sapiens, UniProt Q12809). Kind of data set: Binding affinity to human ERG.
For data set [12], the target named is 5-hydroxytryptamine receptor 1B (Homo sapiens) (UniProt P28222). Put plainly: Binding affinity to 5HT1B receptor.
The target of data set [13] is T3, 5-hydroxytryptamine receptor 2C (Homo sapiens, UniProt P28335).
T3 sequence (P28335 whole entry): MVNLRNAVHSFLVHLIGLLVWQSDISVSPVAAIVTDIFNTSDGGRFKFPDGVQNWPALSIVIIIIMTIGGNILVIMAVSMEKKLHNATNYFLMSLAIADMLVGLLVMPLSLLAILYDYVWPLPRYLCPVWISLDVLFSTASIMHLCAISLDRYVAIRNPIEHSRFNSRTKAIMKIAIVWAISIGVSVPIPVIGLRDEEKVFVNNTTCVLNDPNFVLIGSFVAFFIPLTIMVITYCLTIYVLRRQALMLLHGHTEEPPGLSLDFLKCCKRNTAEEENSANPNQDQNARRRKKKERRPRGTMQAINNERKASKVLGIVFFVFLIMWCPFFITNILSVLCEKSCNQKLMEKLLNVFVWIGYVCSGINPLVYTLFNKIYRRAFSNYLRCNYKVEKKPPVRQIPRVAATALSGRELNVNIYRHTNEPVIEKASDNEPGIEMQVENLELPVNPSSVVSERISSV
Put plainly: Agonist activity at human recombinant 5HT2C receptor expressed in CHO K1 cells assessed as calcium mobilisation by FLIPR assay. It counts as functional, cell-based. The method in brief:
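Recombinant CHO K1 cells expressing the human 5-HT2C receptor. Agonism was read as a fluorescent calcium mobilisation signal in a FLIPR assay. Values were reported as EC50 and Emax (%).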

Data set [14] concerns the target T4, 5-hydroxytryptamine receptor 2C (Homo sapiens) (UniProt P28335).
T4 sequence (whole entry): T3 sequence (P28335 whole entry)
Kind of data set: Agonist activity at human recombinant 5HT2C receptor transfected in CHO K1 cells assessed as calcium mobilisation at 10 uM by FLIPR assay relative to serotonin. Format: functional, cell-based. The method in brief:
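Recombinant CHO K1 cells stably expressing the human 5-HT2C receptor; agonist-induced calcium mobilisation read as a fluorescence signal on FLIPR. Potency reported as EC50 and efficacy as Emax (%).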

Data set [15] in a line: Lipophilicity, log Dof the compound at pH 7.4. It counts as physicochemical. To be noted: buffer.
The test system of the next data set is MDR1 (human). Put plainly: Efflux ratio, permeability from basolateral to apical over apical to basolateral side in MDCK cells expressing human MDR1 gene. It counts as ADME, cell-based, Canis lupus familiaris. Particulars: dog.
Data set [16] is described as follows: Intrinsic clearance in human liver microsomes. Format: ADME, Microsome.
Data set [17] deals with T1, 5-hydroxytryptamine receptor 2A. Kind of data set: Agonist activity at human recombinant 5HT2A receptor transfected in CHO K1 cells assessed as calcium mobilisation at 10 uM by FLIPR assay. It counts as functional, cell-based. The method in brief:
(§2)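 Recombinant cell-based systems expressing the human 5-HT2A or 5-HT2B receptor. Agonist response was read as calcium mobilisation by FLIPR, with test compound at 10 μM. Results were reported as % agonism.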

The target of data set [18] is T2, 5-hydroxytryptamine receptor 2B. Kind of data set: Agonist activity at human recombinant 5HT2B receptor transfected in CHO K1 cells assessed as calcium mobilisation at 10 uM by FLIPR assay. Format: functional, cell-based. The method in brief: as §2

T2 sequence (P41595 whole entry): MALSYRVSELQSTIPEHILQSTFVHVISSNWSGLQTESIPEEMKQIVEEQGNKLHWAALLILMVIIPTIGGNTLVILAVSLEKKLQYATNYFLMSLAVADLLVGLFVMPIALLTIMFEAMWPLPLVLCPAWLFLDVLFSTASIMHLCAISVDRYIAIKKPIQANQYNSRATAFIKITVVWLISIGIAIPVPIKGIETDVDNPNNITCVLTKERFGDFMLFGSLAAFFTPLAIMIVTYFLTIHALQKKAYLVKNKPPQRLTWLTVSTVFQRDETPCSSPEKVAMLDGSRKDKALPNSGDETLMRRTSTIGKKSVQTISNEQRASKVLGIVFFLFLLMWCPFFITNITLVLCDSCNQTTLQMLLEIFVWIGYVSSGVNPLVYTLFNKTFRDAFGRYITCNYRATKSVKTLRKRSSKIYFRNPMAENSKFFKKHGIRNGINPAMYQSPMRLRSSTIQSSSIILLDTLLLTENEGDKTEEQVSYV
T1 sequence (P28223 whole entry): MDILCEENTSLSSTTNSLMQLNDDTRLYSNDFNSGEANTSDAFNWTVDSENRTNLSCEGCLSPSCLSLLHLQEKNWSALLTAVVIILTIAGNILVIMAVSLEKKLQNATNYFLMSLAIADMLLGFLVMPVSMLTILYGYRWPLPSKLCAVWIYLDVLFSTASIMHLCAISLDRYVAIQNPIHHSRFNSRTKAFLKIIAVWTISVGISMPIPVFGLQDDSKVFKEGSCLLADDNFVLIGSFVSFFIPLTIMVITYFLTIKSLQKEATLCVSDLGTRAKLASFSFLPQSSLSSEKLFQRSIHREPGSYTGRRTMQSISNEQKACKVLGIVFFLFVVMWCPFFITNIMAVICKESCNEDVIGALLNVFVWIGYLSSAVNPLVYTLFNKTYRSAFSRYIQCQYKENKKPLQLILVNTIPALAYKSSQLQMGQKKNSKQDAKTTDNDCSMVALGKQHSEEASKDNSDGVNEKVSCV
Chain of Beta-2 adrenergic receptor (Homo sapiens) (P07550 whole entry, looked up): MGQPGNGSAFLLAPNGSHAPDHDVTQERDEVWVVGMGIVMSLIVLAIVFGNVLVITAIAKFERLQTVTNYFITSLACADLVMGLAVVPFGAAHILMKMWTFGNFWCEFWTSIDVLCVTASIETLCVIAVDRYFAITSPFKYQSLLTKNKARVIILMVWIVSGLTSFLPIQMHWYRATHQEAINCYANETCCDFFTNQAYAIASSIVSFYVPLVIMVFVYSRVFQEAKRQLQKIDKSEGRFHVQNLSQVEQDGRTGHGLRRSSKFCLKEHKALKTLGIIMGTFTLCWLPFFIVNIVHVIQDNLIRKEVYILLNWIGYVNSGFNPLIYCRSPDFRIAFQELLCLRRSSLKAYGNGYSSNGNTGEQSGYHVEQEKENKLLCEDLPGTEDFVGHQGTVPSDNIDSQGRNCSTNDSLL
Chain of Muscarinic acetylcholine receptor M3 (Homo sapiens) (P20309 whole entry, looked up): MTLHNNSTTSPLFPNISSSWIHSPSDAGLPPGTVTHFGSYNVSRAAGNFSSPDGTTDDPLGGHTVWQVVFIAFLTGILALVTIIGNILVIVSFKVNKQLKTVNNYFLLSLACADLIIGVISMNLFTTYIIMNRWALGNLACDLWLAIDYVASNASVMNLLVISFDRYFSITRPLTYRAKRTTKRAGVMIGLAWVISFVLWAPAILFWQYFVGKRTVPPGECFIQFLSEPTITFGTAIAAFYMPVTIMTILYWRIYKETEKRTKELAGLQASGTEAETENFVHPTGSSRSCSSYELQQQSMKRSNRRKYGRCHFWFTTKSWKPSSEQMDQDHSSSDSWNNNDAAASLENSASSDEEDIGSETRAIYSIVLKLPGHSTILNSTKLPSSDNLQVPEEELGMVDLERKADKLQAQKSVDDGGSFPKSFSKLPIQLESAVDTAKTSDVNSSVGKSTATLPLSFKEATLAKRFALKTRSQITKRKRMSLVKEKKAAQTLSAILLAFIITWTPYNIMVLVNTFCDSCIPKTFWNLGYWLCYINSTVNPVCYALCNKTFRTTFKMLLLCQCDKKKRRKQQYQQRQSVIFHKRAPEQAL
Chain of 5-hydroxytryptamine receptor 1B (Homo sapiens) (P28222 whole entry): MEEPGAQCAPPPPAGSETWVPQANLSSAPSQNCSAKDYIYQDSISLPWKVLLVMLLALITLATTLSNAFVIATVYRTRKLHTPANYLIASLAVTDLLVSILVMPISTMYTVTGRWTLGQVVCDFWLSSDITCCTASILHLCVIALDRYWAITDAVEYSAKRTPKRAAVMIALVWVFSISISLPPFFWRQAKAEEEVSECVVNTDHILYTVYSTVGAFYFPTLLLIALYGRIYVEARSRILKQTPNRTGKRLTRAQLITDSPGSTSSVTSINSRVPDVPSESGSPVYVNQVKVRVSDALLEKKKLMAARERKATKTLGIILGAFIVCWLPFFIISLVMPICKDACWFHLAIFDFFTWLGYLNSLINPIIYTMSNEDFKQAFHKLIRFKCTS
Chain of Voltage-gated inwardly rectifying potassium channel KCNH2 (Q12809 whole entry): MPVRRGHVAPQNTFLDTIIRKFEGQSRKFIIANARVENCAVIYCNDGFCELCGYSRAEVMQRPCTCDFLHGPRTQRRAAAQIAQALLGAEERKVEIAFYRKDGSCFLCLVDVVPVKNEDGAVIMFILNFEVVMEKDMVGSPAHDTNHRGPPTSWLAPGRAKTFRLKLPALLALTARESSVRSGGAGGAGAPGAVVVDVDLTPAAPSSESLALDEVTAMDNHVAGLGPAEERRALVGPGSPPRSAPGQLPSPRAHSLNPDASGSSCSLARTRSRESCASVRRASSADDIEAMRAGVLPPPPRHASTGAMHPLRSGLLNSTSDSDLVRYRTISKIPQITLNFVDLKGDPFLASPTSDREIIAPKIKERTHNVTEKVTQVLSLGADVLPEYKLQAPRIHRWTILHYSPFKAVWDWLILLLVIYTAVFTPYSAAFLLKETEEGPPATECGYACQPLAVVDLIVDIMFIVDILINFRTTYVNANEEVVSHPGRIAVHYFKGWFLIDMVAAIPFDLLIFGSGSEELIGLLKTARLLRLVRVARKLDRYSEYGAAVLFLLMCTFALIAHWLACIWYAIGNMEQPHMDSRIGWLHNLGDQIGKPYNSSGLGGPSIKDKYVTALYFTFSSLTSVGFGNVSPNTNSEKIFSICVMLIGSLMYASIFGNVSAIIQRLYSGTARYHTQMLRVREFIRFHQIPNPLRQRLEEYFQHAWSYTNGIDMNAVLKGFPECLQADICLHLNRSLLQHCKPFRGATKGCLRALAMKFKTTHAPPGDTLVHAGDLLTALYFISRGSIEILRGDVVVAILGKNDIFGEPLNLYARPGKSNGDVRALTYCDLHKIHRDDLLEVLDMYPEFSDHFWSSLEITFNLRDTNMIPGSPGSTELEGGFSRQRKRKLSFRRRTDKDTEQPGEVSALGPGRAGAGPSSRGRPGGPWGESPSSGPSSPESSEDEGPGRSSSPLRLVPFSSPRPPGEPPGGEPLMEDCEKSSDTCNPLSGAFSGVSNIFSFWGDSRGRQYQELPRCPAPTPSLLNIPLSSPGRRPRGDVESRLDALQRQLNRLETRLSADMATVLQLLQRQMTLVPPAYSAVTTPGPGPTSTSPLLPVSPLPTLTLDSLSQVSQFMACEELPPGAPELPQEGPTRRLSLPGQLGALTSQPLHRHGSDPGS
Chain of 5-hydroxytryptamine receptor 4 (Homo sapiens) (Q13639 whole entry): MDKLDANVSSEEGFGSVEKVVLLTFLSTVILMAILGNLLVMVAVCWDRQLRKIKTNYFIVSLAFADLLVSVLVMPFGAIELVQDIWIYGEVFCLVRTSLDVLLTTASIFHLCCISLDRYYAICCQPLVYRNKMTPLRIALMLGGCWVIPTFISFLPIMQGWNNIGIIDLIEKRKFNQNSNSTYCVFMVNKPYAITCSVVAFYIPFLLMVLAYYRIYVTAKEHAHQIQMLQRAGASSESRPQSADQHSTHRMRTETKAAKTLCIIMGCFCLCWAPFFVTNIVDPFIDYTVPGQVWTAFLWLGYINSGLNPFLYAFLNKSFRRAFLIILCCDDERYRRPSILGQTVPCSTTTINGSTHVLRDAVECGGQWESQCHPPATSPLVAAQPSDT
Chain of D(3) dopamine receptor (Homo sapiens) (P35462 whole entry): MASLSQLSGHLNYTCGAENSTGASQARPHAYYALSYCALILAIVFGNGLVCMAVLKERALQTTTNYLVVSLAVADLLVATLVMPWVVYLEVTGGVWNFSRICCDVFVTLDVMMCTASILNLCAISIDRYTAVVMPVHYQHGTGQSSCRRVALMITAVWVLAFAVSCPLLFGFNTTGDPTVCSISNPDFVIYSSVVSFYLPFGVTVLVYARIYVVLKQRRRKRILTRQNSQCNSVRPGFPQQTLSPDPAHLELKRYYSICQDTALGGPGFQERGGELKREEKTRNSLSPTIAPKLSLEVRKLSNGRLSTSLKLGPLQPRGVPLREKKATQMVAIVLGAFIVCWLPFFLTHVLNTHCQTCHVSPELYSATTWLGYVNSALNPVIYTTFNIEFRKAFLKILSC

One may read the EC50 as the concentration that produces a half-maximal response. In general, Ki refers to a dissociation constant, usually derived from enzyme kinetics or from competition with a known ligand. Low readings indicate a stronger hold on the target, high ones a looser hold on the target. In the case of `C[C@@H]1CNCCN1c1cc(=O)n(C)c(COc2ccccc2C(F)(F)F)n1`, the Activity in [1] was 480 nM; in data set [2], above 1 µM; in data set [3], above 1 µM; in data set [4], above 1 µM; in data set [5], above 1 µM; in the data set on Canis familiaris [6] it was 20%. Moreover, the Activity in data set [12] worked out at 210 nM. Moreover, the Ratio in data set [7] is recorded as 0.34. Also, in the data set on Canis familiaris [8], the Cp stood at 19 nM. Further, the EC50 in data set [9] was above 1500 nM; in data set [10], above 10000 nM. For the same molecule, in data set [11], the inhibition constant (Ki) was above 13000 nM.

For orientation: Emax means the maximal effect, on the per cent scale that the assay sets. What is called logD is the decadic logarithm of the distribution of all forms, ionised or not, between an organic phase and buffer at a given pH. Read a low logD as lower lipophilicity. By efflux ratio is commonly meant a quotient of directional permeabilities that is used to spot active efflux. As a reminder, the microsomal CLint is a measure of how fast metabolising enzymes remove a compound, apart from limits set by blood flow. The low end stands for slow turnover, the high end for rapid turnover. `Cn1c(CCc2ccccc2)nc(N2CCNCC2)cc1=O`: in data set [13], the EC50 was 275 nM. Further, the maximum response (Emax) in data set [14] turned out to be 43%. Moreover, the pH-dependent lipophilicity (logD) in data set [15] was determined as 0.6. For the same molecule, in the data set on MDR1 (human), the efflux ratio amounted to 3.4. The molecule also yielded an intrinsic metabolic clearance (microsomal CLint) in [16] below 7 µL/min/mg. The Activity in data set [17] was 13%; in data set [18], below 5%.
